Only some compounds are listed: those with a hit (about 0.94% of all), similar ones and a draw of the others.
NPR1 activator: GC-A stimulated cGMP production enhancers – HEK293 GC-A cells, cGMP TR-FRET, EC30 ANP, primary screen; Atrial natriuretic peptide receptor 1 (Homo sapiens), P16066; 0% at EC30 ANP, 100% saturating ANP; activation, % at 10 µM; 0.14% of 370,000 active; in the data active = activation above about 40%
Target sequence (P16066 whole entry, looked up): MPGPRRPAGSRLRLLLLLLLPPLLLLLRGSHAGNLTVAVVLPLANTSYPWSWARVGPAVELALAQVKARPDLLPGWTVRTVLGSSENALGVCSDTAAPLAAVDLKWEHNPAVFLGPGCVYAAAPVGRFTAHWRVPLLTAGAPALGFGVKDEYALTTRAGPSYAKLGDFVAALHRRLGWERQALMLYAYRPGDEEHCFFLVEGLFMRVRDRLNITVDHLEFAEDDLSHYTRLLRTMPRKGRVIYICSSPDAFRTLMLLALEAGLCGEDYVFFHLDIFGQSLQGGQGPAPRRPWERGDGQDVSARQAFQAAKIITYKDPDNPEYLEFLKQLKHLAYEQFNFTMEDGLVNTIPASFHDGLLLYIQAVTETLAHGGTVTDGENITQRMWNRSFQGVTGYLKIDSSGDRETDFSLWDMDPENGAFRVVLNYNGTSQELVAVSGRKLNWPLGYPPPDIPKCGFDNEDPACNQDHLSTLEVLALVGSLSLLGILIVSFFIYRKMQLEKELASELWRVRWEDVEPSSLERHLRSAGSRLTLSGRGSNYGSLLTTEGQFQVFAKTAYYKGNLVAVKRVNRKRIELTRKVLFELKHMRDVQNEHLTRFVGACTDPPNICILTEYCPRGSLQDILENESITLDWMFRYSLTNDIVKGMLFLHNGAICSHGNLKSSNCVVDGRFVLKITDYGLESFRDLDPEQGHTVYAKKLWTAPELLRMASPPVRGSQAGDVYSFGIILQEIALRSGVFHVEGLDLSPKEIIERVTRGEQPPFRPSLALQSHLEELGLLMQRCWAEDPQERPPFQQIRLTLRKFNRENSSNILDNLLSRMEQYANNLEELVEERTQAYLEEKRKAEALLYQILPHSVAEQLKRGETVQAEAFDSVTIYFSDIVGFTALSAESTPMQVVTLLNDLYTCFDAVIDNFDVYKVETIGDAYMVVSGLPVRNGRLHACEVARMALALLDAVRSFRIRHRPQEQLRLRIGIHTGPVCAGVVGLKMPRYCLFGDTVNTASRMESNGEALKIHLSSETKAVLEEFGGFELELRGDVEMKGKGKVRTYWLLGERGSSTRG
GalR3 antagonist: GalR3 antagonists in HEK293 cells, primary screen, cell-based, fluorescence readout; HEK293 GalR3-CNG cAMP membrane potential fluorescence; galR3 body fused to GalR1 C-terminus; inhibition, % at 3 µM; Galanin receptor type 3 (Homo sapiens), O60755; 0.44% of 360,000 active;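 active = inhibition above the screen-wide average plus 3 SD, cut at about 13% in these data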;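 also: forskolin and galanin both at EC90 stimulate the cells; cAMP rise reported by CNG channel membrane potential dye signal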
Arr AP2 block: inhibitors of beta-arrestin/AP2 binding, primary screen, biochemical, GPCR trafficking, flow cytometry. AID 504490, 2011. beta-arrestin 1 C-terminal peptide binding to AP2 beta2-adaptin appendage (human). inhibition, % at 10 µM. 0.31% of 340,000 active. FITC-arrestin peptide / GST-AP2 beads; AP2 beta2 appendage carries R879A mutation;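 active = inhibition above a set limit, near 3 SD of compounds lacking own fluorescence, cut at about 54% in these data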
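Material – GST-tagged AP2 beta2-adaptin appendage (R879A) on 4 µm glutathione beads · Probe or stimulus – fluorescein-tagged arrestin peptide at 50 nM final · Timing – 12 min plus 1 h, RT · Detection – bead flow cytometry, FITC channel · Read-out basis – inhibition as reduced fluorescein signal on beads, percent · Medium – PBS plus Tween 20 (0.05%) and BSA (0.1%)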
NPR2 activator: human GC-B receptor activators, primary screen, HEK293 GC-B cells, cGMP TR-FRET, EC30 CNP. 0.11% of 370,000 active. activation, % at 10 µM. 0% at EC30 CNP, 100% saturating CNP;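 active = activation at 10 µM reaching about 35% in either raw or pattern-adjusted values, limit read from the data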
Arr-AP2 CP1: inhibitors of arrestin peptide binding to AP2, confirmation, biochemical, cherry pick 1, flow cytometry beads. shares compounds with Arr AP2 block. GST-AP2 beads, FITC arrestin peptide binding; GST-fused beta2-adaptin appendage, R879A mutant. inhibition, % at 10 µM. 2% of 1,300 active;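 active = inhibition above a set limit, roughly 3 SD of non-fluorescent compound noise, cut at about 38% in these data; inactive = inhibition at or below that limit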;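 also: loss of bead fluorescence from 50 nM FITC arrestin peptide bound to appendage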
GST-FITC bead: GST-fluorescein capture on glutathione beads, confirmation, artefact control for arrestin-AP2 inhibitor project, biochemical, cherry pick 1, flow cytometry | shares compounds with Arr AP2 block | GST-fluorescein binding to GSH beads, fluorescence, counter-screen | inhibition, % at 10 µM | 2% of 1,300 active | AID 588338, 2011;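 active = inhibition above 50%, about 3 SD of the inhibition seen with non-fluorescent compounds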;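 also: fluorescein maleimide labelled GST captured on 4 micron glutathione beads; higher means more loss of bead fluorescence from quenching or blocked binding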
Numbers stand for hits; i = inactive; nt = not tested or not shown.

SMILES	NPR1 activator	GalR3 antagonist	Arr AP2 block	NPR2 activator	Arr-AP2 CP1	GST-FITC bead
Cc1ccc(-c2cc(-c3nnc4sc(Cc5cccs5)nn34)[nH]n2)cc1	i	nt	nt	i	nt	nt
CCOc1ncccc1C(=O)Nc1cc(S(=O)(=O)N2CCCCCC2)ccc1OC	i	i	i	i	nt	nt
Cc1c(C(=O)NC(C)C)oc2c1-c1[nH]ncc1CC2	i	i	104	i	i	i
NS(=O)(=O)c1ccc(N/N=C/c2ccc(O)c(O)c2O)c([N+](=O)[O-])c1	i	i	78	i	41	i
CCOc1ccccc1CN1CCCC(C(=O)c2ccc(OC)c(OC)c2)C1 (centres undefined)	i	i	54.3	i	i	i
O=C(CCC1CCCN(C(=O)c2ccc3cc[nH]c3c2)C1)NCc1ccc(F)c(F)c1 (centres undefined)	i	i	58	i	i	i
CCCCNc1ccc2c(c1)OC[C@@H](Cc1ccccc1)NS2(=O)=O	i	i	nt	i	nt	nt
CCOC(=O)C1=C(COC(=O)COc2ccccc2C#N)NC(=O)NC1C (centres undefined)	i	i	i	i	i	i
COc1cc(OC)cc(C(=O)NC(C(=O)NNC(=O)c2ccc(C)cc2)C(C)C)c1 (centres undefined)	i	i	63	i	i	i
COc1ccc(-c2nnn(CC(=O)Nc3ccc4c(c3)OCCO4)n2)cc1OC	nt	nt	60	nt	i	i
NC(=O)NCC(c1ccccc1)C1CCCCC1 (centres undefined)	i	i	61	i	i	i
Cn1c(=O)n(C)c2cc(N3CCCCC3)c(NC(=O)c3ccccc3)cc21	i	i	i	i	i	i
CN1CCCN(S(=O)(=O)c2ccc3c(c2)CCC(=O)N3)CC1	i	nt	nt	i	nt	nt
CCOC(=O)c1cc2c(nc1NC(=S)NCc1ccccc1)CCCC2	i	i	103	i	i	i
N#Cc1nc(-c2ccco2)oc1NCc1cccnc1	i	i	i	i	nt	nt
Cc1cc(C)n2nc(N)c(N=Nc3cccc(Cl)c3)c2n1	i	i	99	i	i	62
CCOC(=O)C1=C(COC(=O)COc2cc(C)ccc2C)NC(=O)NC1C (centres undefined)	i	i	i	i	i	i
COc1ccc(NC(=O)NNC(=O)CCn2nc(C)c([N+](=O)[O-])c2C)cc1OC	i	nt	nt	i	nt	nt
O=C(NCCN1CCOCC1)C1CCC(=O)N1Cc1ccc(F)cc1 (centres undefined)	i	i	i	i	i	i
COc1ccc(-n2c(SCC(=O)Nc3ccc(OCc4ccccc4)cc3)nnc2-c2ccc(C)cc2)cc1	i	nt	nt	i	nt	nt
CCNC(=O)/C(C#N)=C/c1c(N2CCN(Cc3ccc4c(c3)OCO4)CC2)nc2c(C)cccn2c1=O	i	i	57	i	i	i
Cc1c(C(=O)NCCN2CCCC(O)C2)oc2c(F)cccc12 (centres undefined)	i	i	58	i	i	i
O=C(Cn1cc(C(F)(F)F)ccc1=O)N1CCc2ccccc21	i	i	65	i	i	i
Cc1cc(C(=O)OCC(=O)NCCc2ccccc2)c2ccccc2n1	i	i	54	i	i	i
CC(C)=C1SC(N2CCCCC2)=NC1=O	i	i	i	i	nt	nt
SMILES	NPR1 activator	GalR3 antagonist	Arr AP2 block	NPR2 activator	Arr-AP2 CP1	GST-FITC bead
CCCCNS(=O)(=O)c1ccc(NC(=O)Cc2ccccc2[N+](=O)[O-])cc1	i	i	55.7	i	i	i
COc1ccc(OC)c(C2C(C(=O)c3ccc(C)o3)=C(O)C(=O)N2c2cc(C)on2)c1 (centres undefined)	i	i	59	i	i	i
O=C(Nc1nnc(C2=COCCO2)o1)c1cccc(Br)c1	i	i	57	i	i	i
C/C(=N\NC(=O)CCCCCNC(=O)c1ccccc1)c1ccccc1O	i	i	i	i	nt	nt
O=C(CCN1C(=O)S/C(=C\c2ccccc2)C1=O)Nc1ccc(S(=O)(=O)Nc2nccs2)cc1	i	i	i	i	nt	nt
CCC1CCCCN1CCCNC(=O)C1CCC(=O)N1Cc1ccc(C)cc1 (centres undefined)	i	i	i	i	i	i
COC(=O)c1ccc(NC(=O)CN2C(=O)C3C4C=CC(C4)C3C2=O)cc1 (centres undefined)	i	i	59.1	i	i	i
O=S1(=O)N[C@@H](Cc2ccccc2)COc2cc(N3CCCCC3)ccc21	i	i	nt	i	nt	nt
CCOc1cc(NC(=S)NCCCN2CCOCC2)c(OCC)cc1NC(=O)c1ccc(C)cc1	i	i	58	i	i	i
CC(=O)N1CCN(c2ccc(N3CCN(C(C)=O)[C@H](C)C3)c(C)c2)[C@H](C)C1	i	i	nt	i	nt	nt
COc1ccc(NCC(=O)N/N=C(\C)c2cc3ccccc3o2)cc1	i	i	i	i	nt	nt
CCOC(=O)CSC1=C(C#N)C(c2ccc(Cl)cc2)CC(=O)N1 (centres undefined)	i	i	i	i	nt	nt
O=C(Nc1cc(S(=O)(=O)N2CCCCCC2)ccc1OCC(F)(F)F)c1ccc(=O)[nH]c1	i	i	i	i	nt	nt
Cc1ccc(S(=O)(=O)NCc2ccc3c(c2)OCO3)cc1	i	i	nt	i	nt	nt
O=C(CCNC(=O)C1CCN(S(=O)(=O)c2ccccc2)CC1)NCc1ccc(Cl)cc1	i	i	62.9	i	i	i
CCN(CC(=O)Nc1ccc(NC(C)=O)cc1)C(=O)CCCSc1nc2ccccc2[nH]1	i	i	66	i	i	i
Cc1ccc(N=Nc2c(N)nn3c(C)cc(C)nc23)cc1	i	i	i	i	nt	nt
O=C(CNC(=O)c1ccc(Br)cc1)Nc1ccc2c(c1)CCC2	i	i	54	i	i	i
O=C(Cn1c(=O)[nH]c2ccccc2c1=O)Nc1ccc2c(c1)OCCO2	i	i	i	i	i	i
O=C(O)c1ccccc1NC(=O)C(c1ccccc1)c1ccccc1	i	i	i	i	nt	nt
Cc1cc(/C=C(\C#N)C(=O)NCC2CCCO2)c(C)n1-c1ccc(Cl)cc1 (centres undefined)	i	i	i	i	nt	nt
O=C(CCCCCNC(=O)c1ccccc1)N/N=C/c1ccc(O)cc1O	i	i	60	i	i	i
c1ccc(-c2ccccc2C2Cc3nnccc3CN2)cc1 (centres undefined)	i	i	nt	i	nt	nt
